ChEMBL document CHEMBL3102810, “Alkylamino derivatives of pyrazinamide: synthesis and antimycobacterial evaluation” (Bioorg Med Chem Lett, 2014)
In brackets after ≈: the same amount, converted by molar mass. Activity calls are given as the source filed them. The calls are words filed in the database; no cut-off is given here.

Assays:
Aspergillus fumigatus = assay: Antifungal activity against Aspergillus fumigatus 231 after 72 to 120 hrs by microdilution broth method; format: functional, organism-based
Enterococcus sp. = assay: Antibacterial activity against Enterococcus sp. J 14365/08 after 24 to 48 hrs by microdilution broth method; format: functional, organism-based
Procedure, shortened: (§1)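 Antibacterial screen with compound concentrations up to a highest level of 500 µM. Results expressed as MIC in µM.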

Klebsiella pneumoniae [1] = assay: Antibacterial activity against Klebsiella pneumoniae D 11750/08 after 24 to 48 hrs by microdilution broth method; format: functional, organism-based; procedure, shortened: as §1
[2] = system: Staphylococcus epidermidis; assay: Antibacterial activity against Staphylococcus epidermidis H 6966/08 after 48 hrs by microdilution broth method; format: functional; procedure, shortened: as §1
Candida tropicalis = assay: Antifungal activity against Candida tropicalis 156 after 72 to 120 hrs by microdilution broth method; format: functional, organism-based
Klebsiella pneumoniae [3] = assay: Antibacterial activity against ESBL positive Klebsiella pneumoniae J 14368/08 after 24 to 48 hrs by microdilution broth method; format: functional, organism-based; procedure, shortened: as §1
Mycobacterium kansasii = assay: Antimycobacterial activity against pyrazinamide-resistant Mycobacterium kansasii CNCTC My 235/80 after 5 days by microplate alamar blue assay; format: functional; details: CNCTC My 235/80, 120 h
Procedure, shortened: (§2)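 Microplate alamar blue assay run at pH 5.6, using conditions optimized for pyrazinamide. Strains came from the Czech National Collection of Type Cultures. MIC was read in µg/mL and converted to µM using molecular weight.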

[4] = Lipophilicity, log K of the compound by HPLC analysis; format: physicochemical
Trichosporon asahii = assay: Antifungal activity against Trichosporon asahii 1188 after 72 to 120 hrs by microdilution broth method; format: functional, organism-based
Lichtheimia corymbifera = assay: Antifungal activity against Absidia corymbifera 272 after 72 to 120 hrs by microdilution broth method; format: functional, organism-based
[5] = system: Mycobacterium tuberculosis; assay: Antimycobacterial activity against Mycobacterium tuberculosis H37Rv CNCTC My 331/88 after 5 days by microplate alamar blue assay; format: functional; details: H37Rv CNCTC My 331/88, 120 h; procedure, shortened: as §2
Staphylococcus aureus = assay: Antibacterial activity against Staphylococcus aureus CCM 4516/08 after 24 to 48 hrs by microdilution broth method; format: functional, organism-based; procedure, shortened: as §1
Pichia kudriavzevii = assay: Antifungal activity against Candida krusei E28 after 72 to 120 hrs by microdilution broth method; format: functional, organism-based
Candida albicans = assay: Antifungal activity against Candida albicans ATCC 44859 after 72 to 120 hrs by microdilution broth method; format: functional, organism-based
[6] = system: Trichophyton mentagrophytes; assay: Antifungal activity against Trichophyton mentagrophytes 445 after 72 to 120 hrs by microdilution broth method; format: functional, organism-based
[7] = system: Staphylococcus epidermidis; assay: Antibacterial activity against methicillin-resistant Staphylococcus epidermidis H 5996/08 after 24 to 48 hrs by microdilution broth method; format: functional, organism-based
Mycobacterium avium [8] = assay: Antimycobacterial activity against pyrazinamide-resistant Mycobacterium avium CNCTC My 152/73 after 5 days by microplate alamar blue assay; format: functional; details: CNCTC My 152/73, 120 h; procedure, shortened: as §2
Nakaseomyces glabratus = assay: Antifungal activity against Candida glabrata 20/I after 72 to 120 hrs by microdilution broth method; format: functional, organism-based
Pseudomonas aeruginosa = assay: Antibacterial activity against Pseudomonas aeruginosa CCM 1961 after 24 to 48 hrs by microdilution broth method; format: functional, organism-based; procedure, shortened: as §1
[9] = system: Staphylococcus epidermidis; assay: Antibacterial activity against Staphylococcus epidermidis H 6966/08 up to 500 uM after 24 to 48 hrs by microdilution broth method; format: functional, organism-based; procedure, shortened: as §1
Escherichia coli = assay: Antibacterial activity against Escherichia coli CCM 4517 after 24 to 48 hrs by microdilution broth method; format: functional, organism-based; procedure, shortened: as §1
[10] = system: Trichophyton mentagrophytes; assay: Antifungal activity against Trichophyton mentagrophytes after 72 to 120 hrs by microdilution broth method; format: functional, organism-based
Mycobacterium avium [11] = assay: Antimycobacterial activity against pyrazinamide-resistant Mycobacterium avium CNCTC My 80/72 after 5 days by microplate alamar blue assay; format: functional; details: CNCTC My 80/72, 120 h; procedure, shortened: as §2

| SMILES | Activity (Aspergillus fumigatus) | Activity (Enterococcus sp.) | Activity (Klebsiella pneumoniae [1]) | Activity [2] | Activity (Candida tropicalis) | Activity (Klebsiella pneumoniae [3]) | MIC (Mycobacterium kansasii) | log K [4] | Activity (Trichosporon asahii) | Activity (Lichtheimia corymbifera) | MIC [5] | Activity (Staphylococcus aureus) | Activity (Pichia kudriavzevii) | Activity (Candida albicans) | Activity [6] | Activity [7] | MIC (Mycobacterium avium [8]) | Activity (Nakaseomyces glabratus) | Activity (Pseudomonas aeruginosa) | Activity [9] | also measured |
| --- | --- | --- | --- | --- | --- | --- | --- | --- | --- | --- | --- | --- | --- | --- | --- | --- | --- | --- | --- | --- | --- |
| CCNc1cnc(C(N)=O)cn1 | inactive | inactive | inactive | inactive | inactive | inactive | > 100 mg/L | -0.552 | inactive | inactive | > 100 mg/L | inactive | inactive | inactive | inactive | inactive | > 100 mg/L | inactive | inactive | inactive | Activity (Escherichia coli): inactive; Activity [10]: inactive; MIC (Mycobacterium avium [11]): > 100 mg/L |
| NC(=O)c1cnc(NCCCc2ccccc2)cn1 | inactive | inactive | inactive | inactive | inactive | inactive | 100 mg/L | 0.1408 | inactive | inactive | 98 µM | inactive | inactive | inactive | inactive | inactive | > 100 mg/L | inactive | inactive | inactive | Activity (Escherichia coli): inactive; Activity [10]: inactive; MIC (Mycobacterium avium [11]): > 100 mg/L |
| NC(=O)c1cncc(NCCCc2ccccc2)n1 | inactive | inactive | inactive | inactive | inactive | inactive | > 100 mg/L | 0.0741 | inactive | inactive | > 100 mg/L | inactive | inactive | inactive | inactive | inactive | > 100 mg/L | inactive | inactive | inactive | Activity (Escherichia coli): inactive; Activity [10]: inactive; MIC (Mycobacterium avium [11]): > 100 mg/L |
| CCCNc1cnc(C(N)=O)cn1 | inactive | inactive | inactive | inactive | inactive | inactive | > 100 mg/L | -0.3878 | inactive | inactive | > 100 mg/L | inactive | inactive | inactive | inactive | inactive | > 100 mg/L | inactive | inactive | inactive | Activity (Escherichia coli): inactive; Activity [10]: inactive; MIC (Mycobacterium avium [11]): > 100 mg/L |
| CNc1cncc(C(N)=O)n1 | inactive | inactive | inactive | inactive | inactive | inactive |  |  | inactive | inactive |  | inactive | inactive | inactive | inactive | inactive |  | inactive | inactive | inactive | Activity (Escherichia coli): inactive; Activity [10]: inactive |
| NNC(=O)c1ccncc1 [ISONIAZID] |  |  |  |  |  |  | 11 µM | -0.7432 |  |  | 3 µM |  |  |  |  |  | 6.25 mg/L (≈ 45.6 µM) |  |  |  | MIC (Mycobacterium avium [11]): 12.5 mg/L (≈ 91.1 µM) |
